Screens deposited in PubChem by several laboratories.
NCF1 inh = p47phox (human) inhibition; inhibition, % at 24.7 µM; p47phox/p22phox peptide binding, fluorescence polarization, 2 h; P14598; 220,000 compounds, 0.53% hits;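 active = inhibition above about 30%, limit read from the data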;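 note: 0% = p47phox with labelled peptide and 100% = labelled peptide alone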
Target sequence (P14598 whole entry, looked up): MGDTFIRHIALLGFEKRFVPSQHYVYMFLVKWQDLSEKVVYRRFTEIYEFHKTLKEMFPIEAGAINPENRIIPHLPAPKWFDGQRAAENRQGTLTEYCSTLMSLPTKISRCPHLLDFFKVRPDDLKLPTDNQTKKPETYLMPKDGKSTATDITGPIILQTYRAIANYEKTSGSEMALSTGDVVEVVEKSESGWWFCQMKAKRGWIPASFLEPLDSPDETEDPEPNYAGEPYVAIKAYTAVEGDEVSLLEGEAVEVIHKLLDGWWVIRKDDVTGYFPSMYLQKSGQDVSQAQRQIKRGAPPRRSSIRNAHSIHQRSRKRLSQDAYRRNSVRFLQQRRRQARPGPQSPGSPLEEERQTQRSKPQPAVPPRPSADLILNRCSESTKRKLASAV
Avidin fluor = compound fluoresces at 488/530 nm on avidin beads; compound fluorescence 488/530 nm, flow cytometry; hits give high values; fluorescence (KMESF) at 10 µM; 220,000 compounds, 0.38% hits; AID 1775; in the data active = fluorescence above about 47
Diaphorase act = counter-screen for diaphorase-based assays: diaphorase activators and chemical reducers; 190,000 compounds, 0.005% hits; Diaphorase/resazurin coupled assay, resorufin fluorescence, 16 min; hits give high values; 1 = vehicle wells, 0 = NADH-free wells; activation factor at 20 µM; AID 1229;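 active = diaphorase activity raised at least twofold by the compound at 20 µM; inactive = activation factor below 2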
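Assay system: bacterial diaphorase enzyme (C. kluyveri) / Input: enzyme 0.07 U/mL final / Medium: 50 mM HEPES pH 7.4 with 4.542 mM MgCl2, 0.005% Tween 20 / Doses: single compound dose of 20 µM, 1% DMSO final / Incubation: 16 min enzyme reaction, ambient temperature / Signal: fluorescence, excitation 544 nm and emission 590 nm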
GSH fluor = GSH bead compound fluorescence profile; GSH beads flow cytometry, compound fluorescence 488/530 nm; hits give high values; fluorescence (KMESF) at 10 µM; 190,000 compounds, 0.25% hits; in the data active = fluorescence above about 89;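 note: glutathione beads carrying GST-tagged Bcl family fusion proteins plus one bare bead set; values are compound well signal with DMSO vehicle wells as background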
PMI act satM6P = activators of human phosphomannose isomerase at near-saturating mannose 6-phosphate | P34949 | coupled PMI enzyme assay, resazurin fluorescence, 20 min; hits give high values; 1 = untreated enzyme, 0 = substrate-free blank | activation factor at 20 µM | 190,000 compounds, 0.34% hits;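 active = activation factor of 2 or more at 20 µM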
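Test system: human phosphomannose isomerase with PGI, G6PDH, diaphorase coupling enzymes; Amount: PMI at 15 ng/mL final; Reagent: Mannose-6-phosphate 1.0 mM (near-saturating) plus 0.22 mM NADP+; Timing: 20 min, room temperature; Technique: resorufin fluorescence at Ex 544/Em 590 nm; Dosing: 20 µM single dose.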
PMI activator = increases human mannose-6-phosphate isomerase activity | P34949 | purified human PMI, coupled resazurin fluorescence, 20 min; hits give high values; 1 = vehicle control, 0 substrate-free wells | activation factor at 20 µM | 190,000 compounds, 0.005% hits | AID 1214;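 active = activation factor of 2 or more at 20 µM, relative to plate controls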
* hit, by the source's call; . = not tested or not shown. This is a sample that favours compounds with a hit; in the whole collection about 1.4% have one here.

SMILES	NCF1 inh	Avidin fluor	Diaphorase act	GSH fluor	PMI act satM6P	PMI activator
CCCC(C(=O)NC(C)(C)C)N(C(=O)c1snc(C(N)=O)c1N)c1ccc2c(c1)OCCO2 (centres undefined)	-4.3	47*	0.9	11	1.1	1.1
O=[N+]([O-])c1ccc(S(=O)(=O)NCCc2cn3ccccc3n2)cc1	-1.9	2	0.9	16	1	1
Cc1ccc(S(=O)(=O)N2CCN(C(=O)c3cccc(F)c3)CC2)cc1	-1.7	172*	0.8	27	0.9	0.9
CCCCCc1cc(=O)oc2c(C(CCN3CCCCC3)c3ccc4c(c3)OCO4)c(OC)cc(OC)c12 (centres undefined)	-4.5	9	.	.	.	.
CN(C(=O)CCc1nc2ccccc2s1)c1ccccc1	0.6	17	0.8	15	0.9	0.9
Cc1ccc(S(=O)(=O)N2CCN(Cc3ccccn3)CC2)cc1	5.0	12	0.8	12	1	1
COc1cc2[nH]c(=O)n(Cc3ccc(C(=O)NC4CCCC4)cc3)c(=O)c2cc1OC	-12.4	24	1	10	1.1	1.1
O=c1[nH]c(CN2CCOCC2)nc2ccccc12	-6.2	19	1.1	13	1	1
CC[n+]1c(/C=C2\C=C(C)CC(C)C2)sc2ccccc21 (centres undefined)	-11.1	13	0.8	29	1.9	1.2
COc1cccc(/C=N/Nc2ccc(S(=O)(=O)O)cc2)c1O	-8.6	10	0.9	19	2.1*	1.4
Cc1ccc(C(=O)CSc2ccccn2)cc1	-12.1	65*	1.1	16	1.4	1.2
O=C1OCC(CO)(CO)N=C1NNc1ccccc1Cl	-13.3	11	0.9	8	2*	1.6
Cc1cc(N2CCOCC2)nc(N2CCOCC2)n1	-0.6	11	1	23	1	0.9
Cc1ccc(S(=O)(=O)NCC2CCC(C(=O)NCCCN3CCOCC3)CC2)cc1 (centres undefined)	-1.0	31	0.9	23	1	0.9
Cc1cc(C)cc(N(CC(=O)NCCSCc2ccccc2)S(C)(=O)=O)c1	-4.5	77*	1	10	1.1	1
O=C(NCC(=O)N(Cc1ccccc1)C(C(=O)NC1CCCC1)c1ccco1)c1ccco1 (centres undefined)	-16.4	12	0.8	29	0.9	0.8
CN(C)c1ccc(C(=O)c2ccc(N(C)C)c(N)c2)cc1N	-8.2	7	0.7	4	0.8	0.9
CCCCNC(=O)c1cc2n(n1)C(C(F)(F)F)CC(c1ccccc1)N2 (centres undefined)	57.4*	9	0.8	36	0.9	0.9
CCSc1nnc(-c2ccccc2SC)o1	1.5	26	0.9	7	2.1*	1.8
CC(=O)Nc1scc(-c2ccccc2)[n+]1-c1ccc(C)cc1	-3.0	10	0.9	11	1	1.1
CC(C)CCOc1cccc(OCC(=O)O)c1	-67.4	84*	1.1	63	1.2	1.2
CCOC(=O)c1ccc2c(c1)nc(SCC(=O)c1ccco1)n2CC	0.1	5	0.9	255*	1	1
Cc1ccc(C(=O)Nc2nn(C)c3cccc(F)c23)cc1	1.4	8	.	.	.	.
Nc1[nH]nc2nc3ccccc3cc12	2.0	14	0.9	8	2.2*	1.5
C/C(N)=C(/C#N)C(=O)CSc1nnc(-c2ccc3c(c2)OCO3)o1	42.0*	31	1	25	1.1	1
CCOn1c(=O)c(C)[n+]([O-])c2ccccc21	-7.5	5	1	.	1	1
Cc1occc1-c1nnc(SCC(=O)N2CC(=O)Nc3ccccc32)n1CC(C)C	-4.5	.	0.9	10	1.1	1
CSCCC(NS(=O)(=O)c1cccs1)C(=O)NCc1ccccc1 (centres undefined)	-12.0	11	0.9	23	1	1
COc1ccc(C2=C(O)C(C)N(c3ccccc3)C2=N)cc1OC (centres undefined)	-13.2	53*	1	11	0.8	1
